Screening data as filed in PubChem.
DNMT1 block = blocks human DNA methyltransferase DNMT1; inhibition (reported as % activation of signal), % at 10 µM; hit rate 0.83% among 360,000; AID 588458; DNMT1 molecular beacon, Hinp1I cleavage, fluorescence; in the data active means inhibition above about 50%
STEP inh = inhibitors of human striatal-enriched phosphatase STEP; recombinant STEP, OMFP fluorogenic substrate, fluorescence; hit rate 0.25% among 360,000; P54829; inhibition, % at 20 µM;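 active means inhibition at 20 µM, scaled per plate between control wells, above about 37%, limit read from the data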;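 further: 0% = DMSO with enzyme and substrate and 100% = substrate only without enzyme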
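System: STEP phosphatase, cell-free reaction; Buffer or medium: Bis-Tris pH 6.0 buffer with DTT, detergent; Incubation: 20 min at room temperature, dark; Measured by: fluorescence, 480/540 nm.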
Scp1 inh = blocks human Scp-1 phosphatase activity; Q9GZU7; Recombinant Scp1, phosphopeptide, malachite green phosphate absorbance; inhibition, % at 20 µM; hit rate 0.88% among 340,000;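 active means inhibition above about 50% at 20 µM, limit read from the data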;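 further: plate controls were DMSO wells with enzyme for no effect and wells lacking enzyme for full effect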
Target sequence (Q9GZU7 76-261 limits assumed): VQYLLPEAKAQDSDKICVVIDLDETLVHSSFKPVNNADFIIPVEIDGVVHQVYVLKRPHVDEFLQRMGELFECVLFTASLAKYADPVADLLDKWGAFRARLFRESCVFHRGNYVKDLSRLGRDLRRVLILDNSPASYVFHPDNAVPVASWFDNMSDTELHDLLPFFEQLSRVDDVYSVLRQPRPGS
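Test system: SCP-1 phosphatase catalytic domain, residues 76-261; measured by: colorimetric phosphate reagent with accelerator and stabiliser, absorbance at 630 nm; timing: enzyme reaction 45 min at room temperature, colour 5 min, stabilisation 30 min; also added: Phosphorylated 17-residue peptide substrate; compound dosing: one concentration, 20 µM, with 1.0% DMSO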
SUMO1-SIM PPI = modulators of human SUMO1-mediated protein-protein interactions; P63165; SUMO1 binding to a labelled peptide, TR-FRET, 1 h; inhibition, % at 20 µM; hit rate 0.33% among 360,000; AID 602429; in the data active means inhibition above about 37%
Target sequence (P63165 whole entry, looked up): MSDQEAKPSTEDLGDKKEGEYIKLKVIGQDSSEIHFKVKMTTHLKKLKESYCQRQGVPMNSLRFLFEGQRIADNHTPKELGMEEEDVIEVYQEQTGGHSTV
Rpn11 inh = blocks the human proteasome subunit Rpn11 | O00487 | inhibition, % at 20 µM | hit rate 0.59% among 360,000 | human 26S proteasome, Ub4-pepOG fluorescence polarization; 20S core pre-blocked with epoxomicin;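 active means inhibition at 20 µM, scaled to each plate's controls, above about 33%, limit read from the data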
Target sequence (O00487 whole entry, looked up): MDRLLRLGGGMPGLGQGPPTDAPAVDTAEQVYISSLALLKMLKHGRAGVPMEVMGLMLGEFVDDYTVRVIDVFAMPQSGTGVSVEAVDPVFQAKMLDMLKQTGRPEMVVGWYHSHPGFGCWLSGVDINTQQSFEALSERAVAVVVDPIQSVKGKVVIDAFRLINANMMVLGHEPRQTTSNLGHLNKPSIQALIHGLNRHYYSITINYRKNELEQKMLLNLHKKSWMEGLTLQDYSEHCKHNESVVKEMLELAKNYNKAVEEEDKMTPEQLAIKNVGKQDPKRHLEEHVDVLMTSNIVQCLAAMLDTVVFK
LMPTP block = LMPTP (human) inhibition; recombinant LMPTP-A, OMFP fluorogenic substrate, fluorescence intensity; hit rate 0.22% among 360,000; P24666; inhibition, % at 20 µM;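 active means compounds that cut the enzyme signal by at least half of the control window in the single-dose screen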;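 further: plate controls were DMSO wells with enzyme plus substrate for no effect and substrate without enzyme for full effect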
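Assay system: LMPTP-A phosphatase enzyme | Input: 0.625 nM enzyme | Also added: Fluorogenic phosphatase substrate OMFP at 400 µM final | Compound dosing: One test concentration per compound, 20 µM, with 3% DMSO overall | Schedule: 50 min enzyme reaction at room temperature, protected from light | Signal: Fluorescence intensity | Benchmarks: no-enzyme and uninhibited controls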
Beacon interf DR = beacon fluorescence artifact, dose response counter-screen | shares compounds with DNMT1 block | molecular beacon fluorescence, spectral interference counter-screen | IC50, µM | 200 tested, under 10 active | AID 602382; call rule not given here
DNMT1 inh conf = confirmation of human DNMT1 inhibitors; shares compounds with DNMT1 block; DNMT1 molecular beacon HinP1I cleavage, fluorescence; inhibition, % at 10 µM; hit rate 8% among 2,300;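 active means average inhibition of at least 30% in the single-concentration confirmation test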
DNMT1 interf = beacon fluorescence artifact counter-screen. shares compounds with DNMT1 block. DNMT1 molecular beacon spectral interference counterscreen, fluorescence 485/520. activation (fluorescence interference), % at 10 µM. hit rate 1% among 2,300;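 active means activation of at least 30% at 10 µM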;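 further: DNMT1 catalytic domain with a HinP1I cleavage step and a FAM/dabcyl DNA beacon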
Starred values were filed as active, the others as inactive; . = no result given. This is a sample that favours compounds with a hit; in the whole collection about 2.3% have one here.

SMILES	DNMT1 block	STEP inh	Scp1 inh	SUMO1-SIM PPI	Rpn11 inh	LMPTP block	DNMT1 inh conf	DNMT1 interf	others
CN(c1ccccc1)c1nc(N)c([N+](=O)[O-])c(N2CCOCC2)n1	0	-2	0	-6	0	0	.	.
O=C(CCl)N(C1CCCC1)C1CCS(=O)(=O)C1 (centres undefined)	0	1	-3	-1	2	-4	.	.
C#Cc1ccc([C@@H]2C=C(C(=O)NCc3ccccc3)O[C@H](OCCCCO)C2)cc1	54*	0	20	3	11	5	3	3
CCN(C(=O)Cn1c(=O)n(-c2cc(OC)c(OC)c(OC)c2)c(=O)c2ccccc21)c1cccc(C)c1	130*	-3	-8	4	-5	-1	3	2
CCn1c(CC(=O)Nc2ccccc2)nnc1SCC(=O)Nc1nnc(C)s1	1	-1	6	-1	4	0	.	.
CCc1ccc(N=C2NC(=O)/C(=C/c3cc(OC)c(O)c(OC)c3)S2)cc1	-10	0	-6	29	.	2	.	.
O=C(Nc1ccc2nc(-c3ccco3)c(-c3ccco3)nc2c1)N1CCN(c2ccccn2)CC1	93*	5	92*	46*	-52	87*	0	-2
CC(C)c1ccc(NC(=O)C(c2ccccc2)N2CCOCC2)cc1 (centres undefined)	71*	-1	-6	8	32	50*	2	4
COc1cccc(N=Nc2c(=O)[nH]n3c(=O)c4c([nH]c23)CCC4)c1	60*	4	23	-10	-5	13	-1	-5
CCOc1cc2[nH]c(=S)n(CCC(=O)NC3CCCCC3)c(=O)c2cc1OCC	51*	-4	.	10	-3	0	2	-1
O=C(c1cc2nc(-c3ccccc3)cc(C(F)(F)F)n2n1)N1CCOCC1	2	-2	-2	-17	3	0	.	.
Cc1ccc(C)n1-c1sc2c(c1C(=O)O)CCCC2	97*	5	43	7	22	0	11	-2
COc1cc(-c2cc(C(=O)Nc3c(Cl)cc(Cl)cc3Cl)c3ccccc3n2)cc(OC)c1OC	-6	4	0	12	0	2	.	.
CC(=O)NNc1cc(C)nc(N)n1	4	-1	-3	2	-5	2	.	.
O=C1N=C(N2CCOCC2)SC1=Cc1ccco1	81*	-2	-1	-16	18	-1	4	5
CCOC(=O)c1c(NC(=O)COC(=O)Cn2c(C)nc3ccccc32)sc2c1CCCC2	65*	10	5	-9	16	27	5	1
O=C(CNC(=O)Cc1ccccc1)NCC(=O)OCc1ccccc1	68*	3	1	1	2	-1	0	3
O=C(N/N=C/c1ccc2c(c1)OCO2)c1cc2ccccc2o1	6	-2	-1	0	-1	-1	.	.
O=C(COC(=O)c1cccc(OC(F)F)c1)Nc1cccc(S(=O)(=O)N2CCCC2)c1	-9	-1	-8	7	2	1	.	.
CCNC(=O)COC(=O)c1cc(-c2ccco2)nc2ccccc12	71*	0	70*	-2	-30	5	12	3
CCOC(=O)CCCCC(=O)NC(CO)C(=O)NC (centres undefined)	59*	0	-6	0	-2	0	2	5
CC1(C(=O)Nc2cccc(Oc3ccccc3)c2)Cc2c(-c3ccc4c(c3)OCO4)ccnc2O1 (centres undefined)	1	0	.	-4	4	4	.	.
O=C(N=Nc1c(O)n(Cc2ccccc2)c2ccccc12)c1cc2ccccc2cc1O	82*	3	37	-6	-7	12	2	-8
C=CCNC(=O)NC(=O)CN1C(=O)NC(c2ccccc2)(c2ccccc2)C1=O	0	-2	-7	-3	-2	0	.	.
COc1ccccc1N=Nc1nc(-c2ccccc2)c(-c2ccccc2)[nH]1	-10	3	6	-46	23	14	.	.
SMILES	DNMT1 block	STEP inh	Scp1 inh	SUMO1-SIM PPI	Rpn11 inh	LMPTP block	DNMT1 inh conf	DNMT1 interf	others
COc1ccc(Oc2c(OC)cc(NCc3ccc(CN)cc3)c3ncccc23)cc1	95*	4	.	22	20	24	33*	-5	Beacon interf DR=>99
Cc1cccc(C(=O)Oc2ccc(/C=N/NC(=O)c3ccncc3)cc2)c1	-4	1	-5	-2	-4	0	.	.
COc1ccc(N2Cc3cccc(C(=O)NC(C)CCc4ccco4)c3C2=O)cc1 (centres undefined)	77*	2	79*	5	-15	12	3	1
CCCCCCc1c(C)c2ccc(OCC(=O)N[C@@H](Cc3ccccc3)C(=O)O)cc2oc1=O	61*	-1	37	14	6	2	4	-3
CN(C(=O)c1cccc(NC(=O)Cc2ccc(NC(=O)C3CCN(C(=O)C4CCC4)CC3)cc2)c1)C1CCC1	5	-1	-8	4	-4	-1	.	.
O=C1c2sccc2-c2cccc3cccc1c23	66*	0	.	-25	-60	2	65*	3	Beacon interf DR=>99
O=C(Nc1cc2c(oc1=O)CCCC2=O)c1ccc(Cl)cc1	97*	4	68*	-14	2	35	16	-2
Cc1cc([N+](=O)[O-])nn1CCCC(=O)Nc1cc(Cl)ccc1Cl	-1	3	-20	-7	0	0	.	.
CCN(CC)S(=O)(=O)c1cccc(C(=O)NC(C(=O)NC2=NCCS2)C(C)C)c1 (centres undefined)	0	0	-12	8	2	-2	.	.
CC#CC[N+](C)(C)CCCCCCCC	5	-4	-4	0	0	-2	.	.
CC1(C)C(=O)Nc2ccccc2N1C(=O)COc1ccc(C#N)cc1	14	-3	22	1	-5	5	.	.
CCN(CC(=O)Nc1ccccc1C(F)(F)F)C(=O)c1ccc2c(c1)NC(=O)C(C)S2 (centres undefined)	6	-1	.	1	6	0	.	.
N#Cc1nnn(-c2ccc(Cl)cc2)c1N	90*	0	-3	-6	-2	-1	0	1
O=C(NCCc1ccc(F)cc1)N[C@@H](Cc1ccccc1)C(=O)O	2	2	-10	1	1	-1	.	.
COc1cc(/C=C/C(=O)N(Cc2ccccc2)c2ccccn2)cc(OC)c1OC	53*	-3	-5	1	4	0	-1	9
CCOC(=O)Cn1cc(Cl)cc(C(=O)Nc2ccccc2)c1=O	0	1	-12	-26	-1	0	.	.
